# Hits are enriched below; roughly 2% of the tested compounds scored in any of these assays.
# ATG4B inhibitor: blocks human ATG4B protease cleavage of LC3 substrate | hit rate 0.51% among 340,000 | Q9Y4P1 | ATG4B cleavage of LC3-PLA2, NBD-HPC fluorescence, 1 h | inhibition, % at 8.33 µM; in the data active = inhibition above about 40%
# Target sequence (Q9Y4P1 whole entry, looked up): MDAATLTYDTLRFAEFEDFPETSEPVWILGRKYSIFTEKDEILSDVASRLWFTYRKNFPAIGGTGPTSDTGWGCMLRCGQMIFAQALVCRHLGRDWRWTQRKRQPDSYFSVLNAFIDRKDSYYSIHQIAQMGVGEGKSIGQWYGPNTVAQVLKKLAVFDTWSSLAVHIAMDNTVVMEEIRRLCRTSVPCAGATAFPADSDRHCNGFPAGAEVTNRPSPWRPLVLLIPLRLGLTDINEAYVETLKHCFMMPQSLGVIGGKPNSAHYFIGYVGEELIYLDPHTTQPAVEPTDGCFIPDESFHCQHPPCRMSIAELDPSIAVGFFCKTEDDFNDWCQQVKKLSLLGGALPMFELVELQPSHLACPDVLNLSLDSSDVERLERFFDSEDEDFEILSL
# MIN6 prolif: induces beta-cell replication in MIN6 cells | MIN6 cells proliferation, ATPlite luminescence, 48 h; cells starved in 0.2% serum; 100% = growth in 10% serum | proliferation, % at 10 µM | hit rate 0.29% among 330,000;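 active = compounds whose signal lies at least 3.5 SD above the mean of all wells on their plate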;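 also: 0% = DMSO-treated cells in low-serum medium and 100% = 10% serum control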
# HKDC1 inh: inhibitors of human hexokinase HKDC1 | recombinant HKDC1, G6PDH/diaphorase resazurin coupled fluorescence | inhibition, % at 20 µM | AID 493160 | hit rate 0.16% among 340,000;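 active = inhibition above about 35% when tested at 20 µM, limit read from the data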;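 also: plate controls were DMSO wells with enzyme for no effect and DMSO wells lacking enzyme for full effect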
#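 Test system: Recombinant HKDC1 (HK5) hexokinase enzyme, produced in-house | Input: HKDC1 at 5 µg/mL | Buffer or medium: Tris pH 8.0 buffer with MgCl2, Tween-20, BSA, BME | Schedule: 90 min reaction incubation at room temperature, dark | Technique: Resazurin-to-resorufin fluorescence via G6PDH and diaphorase coupling, 525/613 nm | Controls: DMSO wells with and without enzyme mix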
# VIM-2 inh: blocks Pseudomonas aeruginosa VIM-2 metallo-beta-lactamase. inhibition, % at 5.6 µM. AID 1527. purified VIM-2, nitrocefin hydrolysis, epi-absorbance fluorescence. hit rate 0.89% among 290,000;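 active = inhibition above the mean of all tested compounds plus 3 SD, cutoff set per screening run, cut at about 7.5% in these data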;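 also: red hydrolysis product quenches plate fluorescence so inhibitors raise well fluorescence; 0% = enzyme with DMSO and 100% = DMSO without enzyme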
# PvdQ acylase: P. aeruginosa PvdQ acylase inhibition; purified PvdQ acylase, fluorescence plate reader; inhibition, % at 10 µM; hit rate 0.063% among 340,000; AID 488965; in the data active = inhibition above about 30%, passing the limit was not always enough;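 also: 0% = vehicle neutral wells and 100% = reference inhibitor wells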
# IMP-1 inh: inhibitors of Pseudomonas aeruginosa IMP-1 metallo-beta-lactamase; purified IMP-1, nitrocefin hydrolysis, epi-absorbance fluorescence; inhibition, % at 5.6 µM; hit rate 0.45% among 290,000; AID 1556;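 active = inhibition above the mean plus 3 SD of all compounds in the same screening run, cut at about 4.5% in these data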;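 also: 0% = IMP-1 with DMSO and 100% = DMSO wells lacking enzyme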
#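 Test system: recombinant IMP-1 enzyme, purified / Medium: HEPES buffer pH 7.1 with ZnSO4 and Brij 35 / Doses: single dose, 5.6 µM / Times: 25 °C, 15 min preincubation, 25 min reaction / Detection: Epi-absorbance via hydrolysed-nitrocefin quenching of white-plate fluorescence, 480/530 nm, EDTA stop / Evaluation: percent inhibition from optical density relative to buffer-blank wells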
# The depositor's hits bear a star; · = no result given.
SMILES,ATG4B inhibitor,MIN6 prolif,HKDC1 inh,VIM-2 inh,PvdQ acylase,IMP-1 inh
Cc1ccc(CCNC(=O)C2CCN(S(=O)(=O)c3cccc4nsnc34)CC2)cc1,1,2,-3,-2,-12,4.9*
CCn1ncc(CN2CCCC(C(=O)c3cccc(OC(C)C)c3)C2)c1C (stereo not drawn),-4,0,-5,-1,4,-1
CC1CCCCN1N=Nc1nc2c([nH]1)c(=O)n(C)c(=O)n2C (stereo not drawn),2,·,-3,·,-3,·
CCn1c2ccc(F)cc2c2nnc(SCCN3CCCCC3)nc21,-9,0,-2,10*,-17,-3
CCn1c(SCC(=O)N(C(C)C)C(C)C)nnc1-c1cc2ccccc2cc1O,-16,-5,-3,12*,-8,-7
COc1ccc(CCNC(=O)CCCNC(=O)Cn2cnc3sc(C)c(C)c3c2=O)cc1OC,-13,-2,-4,-1,10,-3
O=c1c2cc(Cl)ccc2oc2nc3n(c(=O)c12)CCCS3,-8,-1,8,9.7*,-9,1
COc1ccc(Oc2coc3cc(O)ccc3c2=O)cc1,-8,-1,-5,-1,9,25*
NS(=O)(=O)c1ccc(S(=O)(=O)N(Cc2ccccc2F)CC2CCCO2)cc1 (stereo not drawn),-5,0,-12,-1,-13,5.0*
O=C(O)CC1(CC(=O)Nc2ccc(F)c(Cl)c2)CCCCC1,11,-2,6,-2,·,-1
CCOc1ccc(OCCC(=O)OCC(=O)NCc2ccccc2)cc1,5,-2,-1,-1,1,-3
Cc1cc(C(=O)CN2C(=O)c3ccccc3S2(=O)=O)c(C)n1CC1CCCO1 (stereo not drawn),-12,-5,1,6,-11,9.4*
Cc1cccc(NC(=O)c2c(-c3ccccc3)noc2C)n1,-4,0,5,-1,-15,-3
CC(C)(C)c1ccc(C(=O)Nc2cccc3c(=O)[nH][nH]c(=O)c23)cc1,-4,·,7,-3,3,5.9*
O=C1Nc2ccccc2S/C1=C/Nc1cccc(Cl)c1,-8,-2,-1,7.8*,-10,-2
CCCn1c2ccc(F)cc2c2nnc(SCCN3CCCCC3)nc21,-14,-1,-1,5,-17,-1
O=c1c2c3c(sc2nc(NCCO)n1CCc1ccccc1)CCCCC3,28,-5,-7,-2,-7,-3
COc1cccc(/C=C2\Oc3cc(OCC(=O)N4Cc5ccccc5C[C@H]4C(=O)O)ccc3C2=O)c1,-9,-4,12,9.8*,-2,-1
Nc1nc(SCC(=O)N2N=C(c3ccc(Cl)cc3)CC2c2ccco2)n[nH]1 (stereo not drawn),-1,2,6,11*,-13,-1
CCN(CC(=O)Nc1ccc(NC(C)=O)cc1)CC(=O)Nc1ccc(Cl)c(Cl)c1,0,-1,-9,0,-6,5.9*
COCCC(=O)N1CCCC(C(=O)c2ccccc2SC)C1 (stereo not drawn),28,·,-3,-2,0,19*
CC(C)c1cc(NCC2CCCO2)n2c(nc3ccccc32)c1C#N (stereo not drawn),-8,1,17,9.9*,-8,-2
CC1CCCN(Cc2cccc(Oc3ccccc3)c2)C1 (stereo not drawn),2,-1,-1,-5,-11,-3
COc1ccc(S(=O)(=O)N[C@@H](C)C(=O)OCC(=O)Nc2cc3oc4ccccc4c3cc2OC)cc1,-16,0,18,0,-6,0
Cc1ccc(S(=O)(=O)/N=c2\ccc(Cl)cn2C(F)F)cc1,-5,-2,-5,-1,6,-3
COc1ccc2cc3cc(C(=O)NCCCN4CCC(C)CC4)oc3nc2c1,-3,2,-2,9.9*,-4,0
O=c1c2ccccc2nc(-c2ccccc2)n1CCCn1ccnc1,-6,-3,-7,0,-19,-5
Cc1cccc(NC(=O)c2cccc(N3C(=O)CCC3=O)c2)c1,-16,-2,-6,-3,-10,-3
Cc1cc(C(=O)O)ccc1-c1ccc(/C=C2\SC(=O)N(CC(=O)Nc3ccc4c(c3)OCO4)C2=O)o1,·,-3,·,0,-18,8.0*
c1ccc(-c2nc(NCCCN3CCOCC3)c3ccccc3n2)cc1,-24,-1,-2,10*,-15,1
